Measurements reported in ChEMBL document CHEMBL4725488, “Dual-Stage Picolinic Acid-Derived Inhibitors of Toxoplasma gondii” (ACS Med Chem Lett, 2020).
In brackets after ≈: the same amount, converted by molar mass. Activity calls are given as the source filed them. The rule behind the calls is not given here.

Key:
[1] = system: Toxoplasma gondii; assay: Antiparasitic activity against Toxoplasma gondii ME49 tachyzoites infected in human HFF-1 cells assessed as inhibition of parasitic growth preincubated for 48 hrs followed by [5,6-3H]uracil addition and measured after 24 hrs by liquid scintillation counting analysis; format: functional, organism-based
How it was run: (§1)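 HFF host cells harbouring tachyzoites, or bradyzoites differentiated in vitro by base-mediated maturation, were exposed to compounds in dose–response format. EC50 was the concentration inhibiting 50% of parasites. Tested at least in triplicate (n ≥ 3) unless noted, some in duplicate (n = 2).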

[2] = system: Toxoplasma gondii; assay: Antiparasitic activity against Toxoplasma gondii ME49 bradyzoite infected in human HFF-1 cells assessed as inhibition of parasitic growth preincubated for 48 hrs followed by [5,6-3H]uracil addition and measured after 24 hrs by liquid scintillation counting analysis; format: functional, organism-based; how it was run: as §1
[3] = (§2) Cytotoxicity against HFF cells assessed as reduction in cell viability incubated for 72 hrs by Cell titer assay; format: cell-based; settings: human, HFF cells
How it was run: (§3)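 Uninfected HFF cells exposed to compounds for 72 h. CC50 is the concentration that cuts cell viability by 50%. At least triplicate (n ≥ 3) unless noted, some in duplicate.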

[4] = Lipophilicity log D of compound at pH 7.4; format: physicochemical; settings: buffer
How it was run: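 LogD at pH 7.4, determined experimentally.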

[5] = Kinetic aqueous solubility of the compound in pH 7.4; format: physicochemical; settings: buffer, read-out: Kinetic_solubility
How it was run: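 Kinetic aqueous solubility measured at pH 7.4.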

[6] = Stability in CD-1 mouse liver microsomes assessed as parent compound remaining measured after 60 mins by LC-MS method; format: ADME, Microsome; settings: for remaining at 1 h: CD-1, mouse, liver microsomes, read-out: Stabilty; for Stabilty: mouse, microsomes, 1 h
How it was run: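 Mouse microsomes, reported as percent parent compound remaining after 1 h.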

[7] = Stability in CD-1 mouse plasma assessed as parent compound remaining measured after 60 mins by LC-MS/MS method; format: ADME, cell-free; settings: for remaining at 1 h: CD-1, mouse, read-out: Stabilty
How it was run: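 Mouse plasma, reported as percent parent compound remaining after 1 h.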

[8] = Selectivity index, ratio of CC50 for human HFF cells to EC50 for Toxoplasma gondii ME49 tachyzoites infected in human HFF cells; format: toxicity, cell-based
How it was run: (§4)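 Selectivity index computed as CC50 in uninfected HFF cells (72 h exposure) divided by EC50 for the bradyzoite or tachyzoite growth assay run in the same HFF line.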

[9] = Selectivity index, ratio of CC50 for human HFF cells to EC50 for Toxoplasma gondii ME49 bradyzoite infected in human HFF cells; format: toxicity, cell-based; how it was run: as §4
[10] = Permeability of compound by PAMPA-BBB assay; format: ADME; settings: read-out: permeability
How it was run: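 Blood–brain barrier PAMPA, with permeability reported as Pe (10–6 cm/s).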

[11] = system: HFF; assay: as §2; format: cell-based; settings: human, hff, 72 h; how it was run: as §3
[12] = Protein binding in male Balb/c mouse at 15 mg/kg, ip; format: ADME, organism-based; settings: plasma, read-out: PB (converted)
[13] = Ratio of AUC in brain to plasma in male Balb/c mouse at 15 mg/kg, ip; format: ADME, organism-based; settings: read-out: BPR
How it was run: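 Male BALB/c mice given a single 15 mg/kg ip injection as a clear solution of the sodium salt. Plasma sampled at 30 min and 2 h after dosing, brain at 2 h. Terminal mean AUC to 2 h determined for plasma (ng/mL) and brain (ng/g). Brain-to-plasma ratio taken from these AUCs.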

[14] = Concentration at 2 hrs in male Balb/c mouse brain at 15 mg/kg, ip; settings: in vivo
[15] = Plasma concentration at 2 hrs in male Balb/c mouse plasma at 15 mg/kg, ip; settings: in vivo
[16] = target: T1, Hexokinase (Toxoplasma gondii) (UniProt Q969A8); assay: Inhibition of hexokinase in Toxoplasma gondii ME49 infected human HFF cells assessed as 13C6-glucose-6-phosphate treated at 6 x EC50 4 hrs postinfection for 5 hrs media changed with [13C6]-glucose; format: cell-based
T1 sequence (whole entry): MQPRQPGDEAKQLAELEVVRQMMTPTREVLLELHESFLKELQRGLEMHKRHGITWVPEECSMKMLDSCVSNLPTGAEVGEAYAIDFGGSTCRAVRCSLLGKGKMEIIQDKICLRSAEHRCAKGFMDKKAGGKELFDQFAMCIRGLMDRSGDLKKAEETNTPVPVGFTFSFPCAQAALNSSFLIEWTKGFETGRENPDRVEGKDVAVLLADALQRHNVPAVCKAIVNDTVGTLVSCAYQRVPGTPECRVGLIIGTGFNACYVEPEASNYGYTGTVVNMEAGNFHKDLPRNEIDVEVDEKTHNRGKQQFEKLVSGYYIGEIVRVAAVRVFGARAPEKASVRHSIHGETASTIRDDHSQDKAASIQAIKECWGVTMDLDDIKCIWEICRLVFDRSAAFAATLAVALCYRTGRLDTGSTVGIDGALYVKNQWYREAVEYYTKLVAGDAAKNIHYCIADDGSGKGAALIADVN
How it was run: (§5)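 Infected HFF cells were treated 4 h postinfection with DMSO or compound (2 or 6 × EC50). After 5 h the medium was switched to glucose-free RPMI with 13C6-glucose and labelled for 10 min. Samples were rapidly quenched, processed and analysed by broad-spectrum mass spectrometry for 13C6-glucose-6-phosphate (hexokinase product) against DMSO.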

[17] = target: T1, Hexokinase (Toxoplasma gondii); assay: Inhibition of hexokinase in Toxoplasma gondii ME49 infected human HFF cells assessed as 13C6-glucose-6-phosphate treated at 2 x EC50 4 hrs postinfection for 5 hrs media changed with [13C6]-glucose; format: cell-based; how it was run: as §5
[18] = system: Toxoplasma gondii; assay: Ex vivo inhibition of Toxoplasma gondii ME49 bradyzoite isolated from 30 days post infection brain of C57BL/6J mouse transferred to human HFF cells after 3 days using anti-BAG1 by fluorescence assay; format: functional; settings: time 72.0 hrs
How it was run: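 Bradyzoites were harvested from brains of four infected mice 30+ days after infection, purified and transferred to HFF cells. Compound was added at 1, 3 or 6 × EC50 and incubated 3 days against a DMSO control. Monolayers were fixed, labelled with anti-BAG1 antibody against a bradyzoite-specific antigen, and imaged by fluorescence.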

[19] = HFF cells, read-out: Selectivity ratio

SMILES	EC50 ([1]; Toxoplasma gondii, ME49, HFF-1) [nM]	EC50 ([2]; Toxoplasma gondii, ME49, HFF-1) [nM]	CC50 at 72 h [3] [nM]	selectivity ratio [8, 19]	selectivity ratio [9, 19]	other results
CC(C)(C)c1ccc(C(=O)Nc2cc(Cl)c(-c3ccccc3)cc2C(=O)O)cc1	460	990	> 50000			logD ([4]; read-out: logD): 5.4; solubility kinetic [5]: 2.7 µM (≈ 1.1 µg/mL); remaining at 1 h [6]: 69.2%; remaining at 1 h [7]: 100%
COc1ccc(C(=O)Nc2cc(Cl)cnc2C(=O)O)cc1	7100	2410	> 50000	> 7		selectivity ratio ([9]; HFF cells, read-out: Selectivity Index): > 20.7
CC(C)(C)c1ccc(C(=O)Nc2cc(Cl)cnc2-c2nnn[nH]2)cc1	800	2450	1200	1.5	0.5	
O=C(Nc1cc(Cl)cnc1C(=O)O)c1ccccc1	2420	4470	> 50000	> 20.7	> 11.2	
CC(C)(C)c1ccc(C(=O)Nc2cc(Cl)cnc2C(=O)O)cc1 [listing 1 of 2 here]	240	350	2500	10.4	7.1	logD ([4]; read-out: logD): 2.7; solubility kinetic [5]: 33 µM (≈ 11 µg/mL); Stabilty [6]: 75.4%; remaining at 1 h [7]: 98.4%; Papp [10]: 6.9 ×10⁻⁶ cm/s
CC(C)(C)c1ccc(C(=O)Nc2cc(Cl)c(Br)nc2C(=O)O)cc1	3850	4090	> 50000	> 13	> 12.2	
COc1ccccc1C(=O)Nc1cc(Cl)cnc1C(=O)O	3500	4900	> 50000	> 14.3	> 10.2	
CC(C)(C)c1ccc(C(=O)Nc2cc(Cl)cnc2C(=O)[O-])cc1.[Na+]						EC50 ([1]; hff-1): 320 nM; EC50 ([2]; hff-1): 230 nM; CC50 [11]: 2100 nM; selectivity ratio [8]: 6.6; logD [4]: 2.6; solubility kinetic [5]: 164 µM; Stabilty [6]: 100%; Stabilty ([7]; mouse, 1 h): 88.1%; fraction unbound [12]: 0.005; Kp [13]: 0.1; selectivity ratio [9]: 9.1; brain concentration at 2 h [14]: 816 ng/g; plasma concentration at 2 h [15]: 7883 ng/mL
CC(C)(C)c1ccc(C(=O)Nc2cc(Cl)cnc2C(=O)O)cc1 [listing 2 of 2 here]						inhibition [16]: inactive; inhibition [17]: inactive; inhibition [18]: Active
COC(=O)c1cnc(Cl)cc1NC(=O)c1ccc(C(C)(C)C)cc1	1690	> 10000	> 50000	> 29.6	> 10	
Cc1ccc(C(=O)Nc2cc(Cl)cnc2C(=O)O)cc1	1480	1100	18200	12.3	16.5	
COc1cccc(C(=O)Nc2cc(Cl)cnc2C(=O)O)c1	1820	6200	> 50000	> 27.5	> 8.1	
CC(C)(C)c1ccc(C(=O)Nc2ccc(Br)nc2C(=O)O)cc1	5140	3960	> 50000	> 9.7	> 12.6	
CC(C)(C)c1ccc(C(=O)Nc2cc(Cl)c(-c3ccccc3)nc2C(=O)O)cc1	560	410	48200	86.1	118	logD ([4]; read-out: logD): 3.9; solubility kinetic [5]: 6.4 µM (≈ 2.62 µg/mL); remaining at 1 h [6]: 85.1%; remaining at 1 h [7]: 97.1%; Papp [10]: 5.4 ×10⁻⁶ cm/s
CC(C)(C)c1ccc(C(=O)Nc2cc(Cl)ncc2C(=O)O)cc1	> 10000	> 10000	23600		> 10	
COC(=O)c1ncc(Cl)cc1NC(=O)c1ccc(C(C)(C)C)cc1	430	570	> 50000	> 116	> 87.7	logD ([4]; read-out: logD): 5.3; solubility kinetic [5]: < 1.6 µM; remaining at 1 h [6]: 2.7%; remaining at 1 h [7]: 24.7%
CC(C)(C)c1ccc(C(=O)Nc2cc(Cl)cnc2C(N)=O)cc1	> 10000	> 10000	> 50000		> 50	
CC(C)(C)c1ccc(C(=O)Nc2cccnc2C(=O)O)cc1	1110	2160	9000	8.1	4.2	
